In ChEMBL document CHEMBL5506039, “Discovery and Optimization of Tambjamines as a Novel Class of Antileishmanial Agents” (J Med Chem, 2024):
Activity calls are given as the source filed them. The calls are words filed in the database; no cut-off is given here.

Tests used:
[1] = AUC (0 to last) in male ICR-CD1 mouse liver at 40 mg/kg, po administered as single dose and measured upto 72 hrs; format: ADME, organism-based; conditions: in vivo
Outline: (§1)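 Oral (intragastric) single dose, formulated in 50% PEG-400:50% sterile water, given to male ICR-CD1 mice (23–28 g), three per time point. Terminal cardiac-puncture blood (heparinized) and liver taken at 0, 0.5, 1, 2, 4, 8, 24, 30, 48, 54 and 72 h. Plasma separated by centrifugation at 4 °C. Samples held at −80 °C before drug quantitation and PK parameter calculation.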

[2] = Cytotoxicity against mouse J774.A1 cells assessed as cell survival at 0.1 uM measured after 96 hrs by SYBR Green II dye based analysis relative to control; format: toxicity; conditions: read-out: Survival
Outline: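 Uninfected J774A.1 mouse macrophages were plated at 1 × 10⁴ cells/well in DMEM with 10% heat-inactivated FBS and left 3 h at 37 °C to reattach. Compounds were added from DMSO, and analogues were screened at 0.1 μM. After 96 h at 37 °C in 5% CO₂, medium was removed. SYBR Green II (1:1000 in 1% Triton/PBS) was added for 1 h in the dark at room temperature, and fluorescence was read at Ex 485/Em 535 as a DNA-content measure of viability.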

[3] = Apparent elimination half life in male ICR-CD1 mouse liver at 40 mg/kg, po administered as single dose and measured upto 72 hrs; format: ADME, organism-based; conditions: in vivo; outline: as §1
[4] = Therapeutic index, ratio of EC50 for mouse J774.A1 cells to EC50 for antileishmanial activity against Leishmania mexicana MNYC/BZ/62/M379 amastigotes expressing red-shifted firefly luciferase from integrated ribosomal (28S) RNA locus infected in mouse J774.A1 cells; format: toxicity, cell-based; conditions: read-out: TI
[5] = Apparent elimination half life in male ICR-CD1 mouse plasma at 40 mg/kg, po administered as single dose and measured upto 72 hrs; format: ADME, organism-based; conditions: in vivo; outline: as §1
[6] = AUC (0 to infinity) in male ICR-CD1 mouse plasma at 40 mg/kg, po administered as single dose and measured upto 72 hrs; format: ADME, organism-based; conditions: in vivo; outline: as §1
[7] = Cmax in male ICR-CD1 mouse plasma at 40 mg/kg, po administered as single dose and measured upto 72 hrs; format: ADME, organism-based; conditions: in vivo; outline: as §1
Leishmania mexicana [8] = experiment: (§2) Antileishmanial activity against Leishmania mexicana MNYC/BZ/62/M379 amastigotes expressing red-shifted firefly luciferase from integrated ribosomal (28S) RNA locus infected in mouse J774.A1 cells assessed as inhibition of parasite growth at 0.1 uM measured after 96 hrs by luminescence based analysis relative to control; format: functional; conditions: MNYC/BZ/62/M379, J774.A1, read-out: INH
[9] = Mutagenicity in Salmonella typhimurium […] assessed as increase in revertant rate upto 10 uM incubated for 96 hrs in absence of S9 fraction by AMES test; format: toxicity; conditions: salmonella enterica subsp. enterica serovar typhimurium, s9, 96 h
Outline: (§3)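 96-well Ames format: overnight 37 °C cultures of TA98 and TA100 mixed with exposure medium, with or without S9. Compound tested up to 10 μM, plates incubated 96 h at 37 °C and positive wells over background scored visually. Positive controls were 2-aminoanthracene (with S9) and 4-nitroquinoline N-oxide plus 2-nitrofluorene (without S9).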

Leishmania mexicana [10] = experiment: Antileishmanial activity against Leishmania mexicana MNYC/BZ/62/M379 amastigotes expressing red-shifted firefly luciferase from integrated ribosomal (28S) RNA locus infected in mouse J774.A1 cells assessed as reduction in parasite survival measured after 96 hrs by luminescence based analysis; format: functional, organism-based; conditions: MNYC/BZ/62/M379, J774.A1, 96 h
Outline: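 J774A.1 macrophages infected with stationary-phase luciferase-expressing promastigotes at 10:1 parasites:macrophage, overnight at 37 °C, 5% CO₂. Non-internalized parasites washed off and 1 × 10⁴ cells/well replated in MEM/10% HI-FBS. Compounds in DMSO added as serial 3-fold dilutions (typically 10 μM–1 nM) for 96 h. Luciferase luminescence read; EC50 from log-transformed sigmoidal variable-slope fit. Mean ± SD of ≥2 independent experiments.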

[11] = Mutagenicity in Salmonella typhimurium TA100 assessed as increase in revertant rate upto 10 uM incubated for 96 hrs in absence of S9 fraction by AMES test; format: toxicity; conditions: salmonella enterica subsp. enterica serovar typhimurium, s9, 96 h; outline: as §3
[12] = Mutagenicity in Salmonella typhimurium […] assessed as increase in revertant rate upto 10 uM incubated for 96 hrs in presence of S9 fraction by AMES test; format: toxicity, subcellular; conditions: salmonella enterica subsp. enterica serovar typhimurium, s9, 96 h; outline: as §3
HepG2 = experiment: Cytotoxicity against human HepG2 cells assessed as inhibition of cell growth incubated for 48 hrs by MTT assay; format: toxicity, cell-based
Outline: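 HepG2 cells, 2.5 × 10⁴/well in supplemented complete MEM, settled overnight at 37 °C, 5% CO₂. Compounds given as 11 duplicate 1.6-fold dilutions, 10 to 0.15 μg/mL, for 48 h. MTT added for 1 h in the dark at room temperature, formazan dissolved in acidified isopropanol, absorbance read. Triplicate runs; IC50 by sigmoidal variable-slope regression.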

[13] = Extrapolated AUC in male ICR-CD1 mouse liver at 40 mg/kg, po administered as single dose and measured upto 72 hrs; format: ADME, organism-based; conditions: in vivo; outline: as §1
[14] = Tmax in male ICR-CD1 mouse liver at 40 mg/kg, po administered as single dose and measured upto 72 hrs; format: ADME, organism-based; conditions: in vivo; outline: as §1
Leishmania mexicana [15] = experiment: Antileishmanial activity against Leishmania mexicana amastigotes expressing red-shifted firefly luciferase from integrated ribosomal (28S) RNA locus infected in female BALB/c mouse assessed as retardation of lesion progression by measuring reduction in luminescence signal over infected footpad at …; format: functional, organism-based; conditions: dose 40.0 mg/kg/day, route po, time 20-29 day
Leishmania mexicana [16] = experiment: Antileishmanial activity against Leishmania mexicana amastigotes expressing red-shifted firefly luciferase from integrated ribosomal (28S) RNA locus infected in female BALB/c mouse assessed as retardation of lesion progression by measuring reduction in footpad lesion at 40 mg/kg/day, po …; format: functional, organism-based; conditions: time 20-29 day
[17] = AUC (0 to last) in male ICR-CD1 mouse plasma at 40 mg/kg, po administered as single dose and measured upto 72 hrs; format: ADME, organism-based; conditions: in vivo; outline: as §1
Leishmania mexicana [18] = experiment: as §2, with “as” for “as inhibition of”, “survival” for “growth”; format: functional; conditions: MNYC/BZ/62/M379, J774.A1
[19] = Extrapolated AUC in male ICR-CD1 mouse plasma at 40 mg/kg, po administered as single dose and measured upto 72 hrs; format: ADME, organism-based; conditions: in vivo; outline: as §1
[20] = Cmax in male ICR-CD1 mouse liver at 40 mg/kg, po administered as single dose and measured upto 72 hrs; format: ADME, organism-based; conditions: in vivo; outline: as §1
[21] = AUC (0 to infinity) in male ICR-CD1 mouse liver at 40 mg/kg, po administered as single dose and measured upto 72 hrs; format: ADME, organism-based; conditions: in vivo; outline: as §1
[22] = Metabolic stability in pre-warmed pooled human liver microsomes assessed as half life at 1 uM measured upto 60 mins by LC-MS analysis; format: ADME, Microsome
Outline: (§4)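 Compound at 1 μM final with 0.5 mg/mL pooled human or mouse liver microsomes, 1.3 mM NADP and 3.3 mM MgCl₂ in 100 mM potassium phosphate, pH 7.4. Reaction started with 1 U/mL G6PD at 37 °C with shaking.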

[23] = Metabolic stability in pre-warmed pooled mouse liver microsomes assessed as half life at 1 uM measured upto 60 mins by LC-MS analysis; format: ADME, Microsome; outline: as §4
[24] = Mutagenicity in Salmonella typhimurium TA100 assessed as increase in revertant rate upto 10 uM incubated for 96 hrs in presence of S9 fraction by AMES test; format: toxicity, subcellular; conditions: salmonella enterica subsp. enterica serovar typhimurium, s9, 96 h; outline: as §3
[25] = Cytotoxicity against mouse J774.A1 cells assessed as reduction in cell survival measured after 96 hrs by SYBR Green II dye based analysis; format: toxicity
Outline: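 Uninfected J774A.1 macrophages, 1 × 10⁴ cells/well in DMEM/10% HI-FBS, reattached 3 h, then exposed to compounds for 96 h. DNA content read after lysis with SYBR Green II (1:1000 in 1% Triton/PBS), 1 h dark at room temperature, fluorescence Ex 485/Em 535.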

[26] = Tmax in male ICR-CD1 mouse plasma at 40 mg/kg, po administered as single dose and measured upto 72 hrs; format: ADME, organism-based; conditions: in vivo; outline: as §1

Compound	viability at 96 h, 0.1 µM [2]	selectivity ratio [4]	EC50 (Leishmania mexicana [10])	IC50 (HepG2)	Activity (Leishmania mexicana [15])	Activity (Leishmania mexicana [16])	survival at 0.1 µM (Leishmania mexicana [18])	half-life at 1 µM [22]	EC50 at 96 h [25]	also measured
CCc1ccc(C2=N/C(=C\NC3CCCCCC3)C(C)=C2C)[nH]1.Cl	71.2%	28	0.0409 µM	2.99 µM	Active	Active	3.7%	> 1 h	1.14 µM	AUClast [1]: 22982 ng·h/mL; betat1/2(app) [3]: > 36 h; betat1/2(app) [5]: > 72 h; AUC [6]: 206250 ng·h/mL; Cmax [7]: 35 ng/mL; percent inhibition of parasite growth at 0.1 µM (Leishmania mexicana [8]): > 96%; Activity [9]: Non-Toxic; Activity [11]: Non-Toxic; Activity [12]: Non-Toxic; %AUCextra [13]: 0.262%; Tmax [14]: 2 h; AUClast [17]: 2421 ng·h/mL; %AUCextra [19]: 98.8%; Cmax [20]: 3667 ng/mL; AUC [21]: 23043 ng·h/mL; half-life at 1 µM [23]: > 1 h; Activity [24]: Non-Toxic; Tmax [26]: 0 h
C(/NC1CCCCC1)=C1/N=C(c2ccc[nH]2)C2=C1CCCC2.Cl	60.3%	23	0.13 µM	8.21 µM	Active	Active	40.9%	0.445 h	2.93 µM	
